One assay relates to HL-60. The experiment in a line: Antiproliferative activity against human HL60 cells after 48 hrs by CellTiter-Glo luminescent cell viability assay. In kind it is functional, cell-based. Conditions: HL-60, 48 h. The procedure, abridged:
(§1)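 Cells in RPMI with 10% FBS, L-glutamine, penicillin and streptomycin at 37 °C, 5% CO2. Seeded at 3 × 10^5 per mL and exposed to a range of compound concentrations or 0.05% DMSO for 48 h. Viability read by CellTiter-Glo luminescence. EC50 from curve fitting; errors reflect fit quality.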

The next assay has as its system MV4-11. The experiment in a line: Antiproliferative activity against human MV4-11 cells after 48 hrs by CellTiter-Glo luminescent cell viability assay. In kind it is functional, cell-based. Conditions: MV4-11, 48 h. In short, it runs like this:
as §1
On the technique in general: In ATP-based viability assays light output follows the ATP content of the culture.

Assay [1] concerns the target T1, von Hippel-Lindau disease tumor suppressor/Bromodomain-containing protein 4 (Homo sapiens, UniProt O60885+P40337). The experiment in a line: Proteolysis targeting chimera activity in human HeLa cells assessed as induction of VCB-mediated delivery of BRD4 short isoform for protein degradation by proteasome by measuring drug level causing 50% cellular protein depletion incubated for 24 hrs by Western blotting method. In kind it is cell-based.

Assay [2] addresses T1, von Hippel-Lindau disease tumor suppressor/Bromodomain-containing protein 4. The experiment in a line: Proteolysis targeting chimera activity in human HeLa cells assessed as induction of VCB-mediated delivery of BRD4 long isoform for protein degradation by proteasome by measuring drug level causing 50% cellular protein depletion incubated for 24 hrs by Western blotting method. In kind it is cell-based. A general note: A western blot detects proteins with antibodies after separation by electrophoresis.

Assay [3] has as its target T2, von Hippel-Lindau disease tumor suppressor/Bromodomain-containing protein 3/Elongin-B/Elongin-C (Homo sapiens, UniProt Q15059+P40337+Q15370+Q15369). The experiment in a line: Proteolysis targeting chimera activity in human HeLa cells assessed as induction of VCB-mediated delivery of BRD3 for protein degradation by proteasome by measuring drug level causing 50% cellular protein depletion incubated for 24 hrs by Western blotting method. In kind it is cell-based.

Assay [4] deals with Bromodomain-containing protein 4 (Homo sapiens, UniProt O60885). The experiment in a line: Binding affinity to N-terminal His6-tagged recombinant human Brd4 BD2 expressed in Escherichia coli BL21 (DE3) assessed as compound binary complex formation by isothermal titration calorimetry-based assay. In short, it runs like this:
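ITC at 25 °C, stirred, in 20 mM Bis-Tris propane, 150 mM NaCl, 1 mM TCEP, pH 7.4, with 0.2% or 3% DMSO depending on scaffold. Bromodomain titrated into PROTAC (20 μM in cell, halved for poorly soluble compounds) over 19 injections. Single-binding-site fit gave n, Kd and ΔH.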
In general terms: Isothermal titration calorimetry measures the heat released or taken up as one component is titrated into another.

For assay [5], the target named is Von Hippel-Lindau disease tumor suppressor/Elongin B/Elongin C (Homo sapiens, UniProt P40337). The experiment in a line: Binding affinity to N-terminal His6-tagged recombinant human VHL (54 to 213 residues)/elongin C (17 to 112 residues)/elongin B (1 to 104 residues) expressed in Escherichia coli BL21 (DE3) assessed as compound binary complex formation by isothermal titration calorimetry-based assay.

Assay [6] concerns the target von Hippel-Lindau disease tumor suppressor/Bromodomain-containing protein 4/Elongin-B/Elongin-C (Homo sapiens, UniProt O60885+P40337+Q15369+Q15370). The experiment in a line: Induction of interaction of N-terminal His6-tagged recombinant human VHL (54 to 213 residues)/elongin C (17 to 112 residues)/elongin B (1 to 104 residues) co-expressed in Escherichia coli BL21 (DE3) with recombinant human Brd4 BD2 assessed as VCB/BRD4/compound ternary complex formation by isothermal titration calorimetry-based assay.

Assay [7] concerns the target T1, von Hippel-Lindau disease tumor suppressor/Bromodomain-containing protein 4. The experiment in a line: Proteolysis targeting chimera activity in human HeLa cells assessed as induction of VCB-mediated delivery of BRD4 short isoform for protein degradation by proteasome at 1 to 10 uM incubated for 24 hrs by Western blotting method. In kind it is cell-based. In short, it runs like this: (§2)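 HeLa cells seeded at 3 × 10^5 per well and treated the next day for 24 h. Lysed in RIPA buffer with protease inhibitors, Benzonase and 0.5 mM MgCl2, then immunoblotted. Bands normalized to β-actin and quantified against DMSO control. Dmax is the largest depletion across concentrations. Two biological replicates.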

Assay [8] shares this target. The experiment in a line: Proteolysis targeting chimera activity in human HeLa cells assessed as induction of VCB-mediated delivery of BRD4 long isoform for protein degradation by proteasome at 1 to 10 uM incubated for 24 hrs by Western blotting method. In kind it is cell-based. In short, it runs like this:
as §2

For assay [9], the target named is T2, von Hippel-Lindau disease tumor suppressor/Bromodomain-containing protein 3/Elongin-B/Elongin-C. The experiment in a line: Proteolysis targeting chimera activity in human HeLa cells assessed as induction of VCB-mediated delivery of BRD3 for protein degradation by proteasome at 1 to 10 uM incubated for 24 hrs by Western blotting method. In kind it is cell-based. The procedure, abridged:
as §2

In assay [10] the target is T3, von Hippel-Lindau disease tumor suppressor/Bromodomain-containing protein 2/Elongin-B/Elongin-C (Homo sapiens) (UniProt P25440+P40337+Q15370+Q15369). The experiment in a line: Proteolysis targeting chimera activity in human HeLa cells assessed as induction of VCB-mediated delivery of BRD2 for protein degradation by proteasome at 1 to 10 uM incubated for 24 hrs by Western blotting method. In kind it is cell-based. The procedure, abridged:
as §2

The target of assay [11] is T1, von Hippel-Lindau disease tumor suppressor/Bromodomain-containing protein 4. The experiment in a line: Proteolysis targeting chimera activity in human HeLa cells assessed as induction of VCB-mediated delivery of BRD4 short isoform for protein degradation by proteasome at 1 to 10 uM incubated for 6 hrs by Western blotting method. In kind it is cell-based. In short, it runs like this: (§3)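 HeLa cells seeded at 3 × 10^5 per well and treated the next day for 6 h. RIPA lysates (protease inhibitors, Benzonase, 0.5 mM MgCl2) immunoblotted. Band intensities normalized to β-actin and expressed relative to DMSO vehicle.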

The target is the same in assay [12]. The experiment in a line: Proteolysis targeting chimera activity in human HeLa cells assessed as induction of VCB-mediated delivery of BRD4 long isoform for protein degradation by proteasome at 1 to 10 uM incubated for 6 hrs by Western blotting method. In kind it is cell-based. The procedure, abridged: as §3
Assay [13] deals with T2, von Hippel-Lindau disease tumor suppressor/Bromodomain-containing protein 3/Elongin-B/Elongin-C. The experiment in a line: Proteolysis targeting chimera activity in human HeLa cells assessed as induction of VCB-mediated delivery of BRD3 for protein degradation by proteasome at 1 to 10 uM incubated for 6 hrs by Western blotting method. In kind it is cell-based. In short, it runs like this:
as §3

Assay [14] has as its target T3, von Hippel-Lindau disease tumor suppressor/Bromodomain-containing protein 2/Elongin-B/Elongin-C (Homo sapiens). The experiment in a line: Proteolysis targeting chimera activity in human HeLa cells assessed as induction of VCB-mediated delivery of BRD2 for protein degradation by proteasome at 1 to 10 uM incubated for 6 hrs by Western blotting method. In kind it is cell-based. The procedure, abridged: as §3

The target of assay [15] is von Hippel-Lindau disease tumor suppressor/Bromodomain-containing protein 2/Elongin-B/Elongin-C (Homo sapiens, UniProt P25440+P40337+Q15369+Q15370). The experiment in a line: Induction of interaction of N-terminal His6-tagged recombinant human VHL (54 to 213 residues)/elongin C (17 to 112 residues)/elongin B (1 to 104 residues) co-expressed in Escherichia coli BL21 (DE3) with recombinant human Brd2 BD1 assessed as VCB/BRD2/compound ternary complex formation by isothermal titration calorimetry-based assay.

Results on 7 compounds are retold here after ChEMBL document CHEMBL4219029, “Impact of Target Warhead and Linkage Vector on Inducing Protein Degradation: Comparison of Bromodomain and Extra-Terminal (BET) Degraders Derived from Triazolodiazepine (JQ1) and Tetrahydroquinoline (I-BET726) BET Inhibitor Scaffolds” (J Med Chem, 2018).

Molecules are shown by their SMILES. Active and inactive are the calls of the source. The rule behind the calls is not given here.

As usually defined, the EC50 is the concentration at which the effect is half-maximal. In the assay on HL-60, `Cc1ncsc1-c1ccc(CNC(=O)[C@@H]2C[C@@H](O)CN2C(=O)[C@@H](NC(=O)COCCOCCOCCNC(=O)C[C@@H]2N=C(c3ccc(Cl)cc3)c3c(sc(C)c3C)-n3c(C)nnc32)C(C)(C)C)cc1` gave an EC50 of 219 nM and an Emax of 92%. In addition, the EC50 in the assay on MV4-11 is 26.9 nM.
For orientation: Kd means the free concentration of one partner at which half of the binding sites on the other are occupied at equilibrium, for simple one-to-one binding. Regarding `CC(=O)N1c2ccc(-c3ccc(C(=O)NCCOCCOCCOCCOCC(=O)N[C@H](C(=O)N4C[C@H](O)C[C@H]4C(=O)NCc4ccc(-c5scnc5C)cc4)C(C)(C)C)cc3)cc2[C@H](Nc2ccc(Cl)cc2)C[C@@H]1C`, the Activity result in [1], in assay [2] and in assay [3] was “Dose-dependent effect” throughout. Further, the results for the pDC50 in [1], in assay [2] and in [3] were 8.1, 7.5 and 7.7, respectively. Moreover, the EC50 is 427 nM with HL-60 and 83.2 nM in the assay with MV4-11. Besides, the values for the Emax in the assay with HL-60 and in the assay on MV4-11 were 98.3% and 96.4%, respectively. Further, the Kd in [4] worked out at 8 nM; in assay [5] it was 109 nM; in assay [6], 183 nM; in assay [15], 330 nM. In addition, the result in assay [7], in [8], in assay [9], in assay [10], in assay [11] and in assay [12] was inactive. For the same compound, the result in assay [13] and in [14] was inactive.
The compound `Cc1sc2c(c1C)C(c1ccc(Cl)cc1)=N[C@@H](CC(=O)Nc1ccc(OCCOCCOCCOCCNc3cccc4c3C(=O)N(C3CCC(=O)NC3=O)C4=O)cc1)c1nnc(C)n1-2` (stereo not given in full) displayed an Emax with HL-60 of 88%.
Regarding `CC(=O)N1c2ccc(-c3ccc(C(=O)O)cc3)cc2[C@H](Nc2ccc(Cl)cc2)C[C@@H]1C`, the values for the Emax in the assay with HL-60 and in the assay with MV4-11 were 82.4% and 73.3%, respectively.
On to `Cc1ncsc1-c1ccc(CNC(=O)[C@@H]2C[C@@H](O)CN2C(=O)[C@@H](NC(=O)COCCOCCOCCOCCNC(=O)C[C@@H]2N=C(c3ccc(Cl)cc3)c3c(sc(C)c3C)-n3c(C)nnc32)C(C)(C)C)cc1`, for which the pDC50 in [1] stood at 8.4. For the same compound, a half-maximal response with HL-60 (EC50) required 1260 nM. Also, the results for the Emax in the assay with HL-60 and with MV4-11 were 91.7% and 95.2%, respectively. The Kd in assay [4] stood at 27 nM; in assay [6], 15 nM.
In the case of `CC(=O)N1c2ccc(-c3ccc(C(=O)NCCOCCOCC(=O)N[C@H](C(=O)N4C[C@H](O)C[C@H]4C(=O)NCc4ccc(-c5scnc5C)cc4)C(C)(C)C)cc3)cc2[C@H](Nc2ccc(Cl)cc2)C[C@@H]1C`, the pDC50 in [1] stood at 6.9; in assay [2], 6.7; in [3], 6.8. The EC50 was 676 nM with HL-60 and 575 nM in the assay with MV4-11. Further, the figures for the Emax in the assay on HL-60 and in the assay on MV4-11 were 96.6% and 88.1%, respectively. Moreover, the values for the Kd in assay [4], in [5] and in assay [6] were 3 nM, 116 nM and 781 nM, respectively.
`Cc1ncsc1-c1ccc(CNC(=O)[C@@H]2C[C@@H](O)CN2C(=O)[C@@H](NC(=O)COCCOCCNC(=O)C[C@@H]2N=C(c3ccc(Cl)cc3)c3c(sc(C)c3C)-n3c(C)nnc32)C(C)(C)C)cc1`: the EC50 with HL-60 was 1450 nM; in the assay on MV4-11, 178 nM. Moreover, the Emax in the assay with HL-60 and with MV4-11 was 91.4% throughout. Besides, the figures for the Kd in assay [4] and in assay [6] were 17 nM and 26 nM, respectively.
